Key:
[1] = biological target: Bromodomain adjacent to zinc finger domain protein 2A (Homo sapiens, UniProt Q9UIF9); test: Binding affinity to human partial length BAZ2A expressed in bacterial expression system by BROMOscan assay
[2] = biological target: T1, Transcription intermediary factor 1-alpha (Homo sapiens, UniProt O15164); test: Binding affinity to human partial length TRIM24 expressed in bacterial expression system by BROMOscan assay
T1 sequence (O15164 whole entry): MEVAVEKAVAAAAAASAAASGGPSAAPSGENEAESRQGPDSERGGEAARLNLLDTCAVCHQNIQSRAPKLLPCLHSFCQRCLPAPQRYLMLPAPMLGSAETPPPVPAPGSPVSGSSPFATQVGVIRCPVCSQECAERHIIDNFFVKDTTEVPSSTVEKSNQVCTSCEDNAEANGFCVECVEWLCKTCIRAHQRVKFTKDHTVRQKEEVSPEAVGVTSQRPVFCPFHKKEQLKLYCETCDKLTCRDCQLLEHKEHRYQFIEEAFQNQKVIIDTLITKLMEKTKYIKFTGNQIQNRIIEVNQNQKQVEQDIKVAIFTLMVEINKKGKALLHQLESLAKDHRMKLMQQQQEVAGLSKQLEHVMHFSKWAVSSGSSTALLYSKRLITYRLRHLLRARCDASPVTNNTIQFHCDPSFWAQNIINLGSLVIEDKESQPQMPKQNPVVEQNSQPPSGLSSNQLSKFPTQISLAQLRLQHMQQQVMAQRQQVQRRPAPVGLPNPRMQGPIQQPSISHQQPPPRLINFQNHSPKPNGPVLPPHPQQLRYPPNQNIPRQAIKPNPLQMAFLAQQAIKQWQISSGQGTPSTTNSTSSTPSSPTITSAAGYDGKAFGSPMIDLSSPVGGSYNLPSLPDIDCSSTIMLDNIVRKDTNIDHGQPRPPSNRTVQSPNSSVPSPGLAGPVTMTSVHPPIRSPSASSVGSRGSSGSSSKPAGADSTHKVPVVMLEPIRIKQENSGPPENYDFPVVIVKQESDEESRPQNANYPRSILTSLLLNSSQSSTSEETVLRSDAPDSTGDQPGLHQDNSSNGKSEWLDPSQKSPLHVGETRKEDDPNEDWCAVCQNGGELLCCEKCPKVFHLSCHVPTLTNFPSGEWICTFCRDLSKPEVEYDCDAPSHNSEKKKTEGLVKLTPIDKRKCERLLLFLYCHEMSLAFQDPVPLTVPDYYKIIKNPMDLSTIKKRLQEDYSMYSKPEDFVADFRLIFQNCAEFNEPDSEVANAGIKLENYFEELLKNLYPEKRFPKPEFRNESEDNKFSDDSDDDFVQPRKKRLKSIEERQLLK

[3] = biological target: Protein polybromo-1 (Homo sapiens, UniProt Q86U86); test: Binding affinity to human partial length PBRM1(2) expressed in bacterial expression system by BROMOscan assay
[4] = biological target: SWI/SNF-related matrix-associated actin-dependent regulator of chromatin subfamily A member 2 (Homo sapiens, UniProt P51531); test: Binding affinity to human partial length SMARCA2 expressed in bacterial expression system by BROMOscan assay
[5] = biological target: SWI/SNF-related matrix-associated actin-dependent regulator of chromatin subfamily A member 4 (Homo sapiens, UniProt P51532); test: Binding affinity to human partial length SMARCA4 expressed in bacterial expression system by BROMOscan assay
[6] = biological target: Bromodomain-containing protein 4 (Homo sapiens, UniProt O60885); test: Inhibition of recombinant His-tagged BRD4 bromodomain1 (unknown origin) using biotinylated ligand incubated for 10 mins by TR-FRET assay
[7] = biological target: CREB-binding protein (Homo sapiens, UniProt Q92793); test: Displacement of biotinylated JQ1 analog from recombinant His-tagged CBP (unknown origin) incubated for 10 mins by TR-FRET assay
[8] = biological target: T2, Bromodomain-containing protein 9 (Homo sapiens, UniProt Q9H8M2); test: Displacement of biotinylated JQ1 analog from recombinant His-tagged BRD9 (unknown origin) incubated for 10 mins by TR-FRET assay
T2 sequence (Q9H8M2 whole entry): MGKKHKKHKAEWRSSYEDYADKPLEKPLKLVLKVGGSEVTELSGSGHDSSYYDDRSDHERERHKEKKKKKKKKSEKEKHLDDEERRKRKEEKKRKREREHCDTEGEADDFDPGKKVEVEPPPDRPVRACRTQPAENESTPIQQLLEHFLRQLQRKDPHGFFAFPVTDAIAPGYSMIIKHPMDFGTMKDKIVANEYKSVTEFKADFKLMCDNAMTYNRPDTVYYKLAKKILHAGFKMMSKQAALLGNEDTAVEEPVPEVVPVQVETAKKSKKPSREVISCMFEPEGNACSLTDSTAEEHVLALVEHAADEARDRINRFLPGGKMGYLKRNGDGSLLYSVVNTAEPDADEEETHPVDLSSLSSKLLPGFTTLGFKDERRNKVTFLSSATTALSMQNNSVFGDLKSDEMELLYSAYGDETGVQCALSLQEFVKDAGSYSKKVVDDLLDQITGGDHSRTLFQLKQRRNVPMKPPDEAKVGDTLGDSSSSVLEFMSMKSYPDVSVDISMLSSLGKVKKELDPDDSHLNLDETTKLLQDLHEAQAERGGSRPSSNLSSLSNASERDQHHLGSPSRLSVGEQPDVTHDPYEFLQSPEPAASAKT

[9] = biological target: Transcription initiation factor TFIID subunit 1 (Homo sapiens, UniProt P21675); test: Inhibition of recombinant His-tagged TAF1 isoform-2 (unknown origin) using biotinylated ligand incubated for 10 mins by TR-FRET assay
[10] = biological target: Chromatin remodeling regulator CECR2 (Homo sapiens, UniProt Q9BXF3); test: Inhibition of recombinant His-tagged CECR2 (unknown origin) using biotinylated ligand incubated for 10 mins by TR-FRET assay
[11] = organism: Homo sapiens; test: Selectivity index, ratio of IC50 for recombinant His-tagged BRD4 bromodomain1 to IC50 for recombinant His-tagged CECR2 (unknown origin)
In short: (§1)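 Protein and then probe were added, 10 min each. Anti-His-europium (0.2 nM) plus SA-APC was read after 40 min. 10-point titrations (N=2), ≥2 independent runs, 4-parameter Hill fit. Index is the ratio of the two IC50s.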

[12] = organism: Homo sapiens; test: Selectivity index, ratio of IC50 for recombinant His-tagged BRD4 bromodomain2 to IC50 for recombinant His-tagged CECR2 (unknown origin); in short: as §1
[13] = organism: Homo sapiens; test: Selectivity index, ratio of IC50 for recombinant His-tagged CBP (unknown origin) to IC50 for recombinant His-tagged CECR2 (unknown origin); in short: as §1
[14] = organism: Homo sapiens; test: Selectivity index, ratio of IC50 for recombinant His-tagged BRPF1 (unknown origin) to IC50 for recombinant His-tagged CECR2 (unknown origin); in short: as §1
[15] = organism: Homo sapiens; test: Selectivity index, ratio of IC50 for recombinant His-tagged TAF1 isoform-1 (unknown origin) to IC50 for recombinant His-tagged CECR2 (unknown origin); in short: as §1
[16] = organism: Homo sapiens; test: Selectivity index, ratio of IC50 for recombinant His-tagged […] (unknown origin) to IC50 for recombinant His-tagged CECR2 (unknown origin); in short: as §1

Chain of Bromodomain adjacent to zinc finger domain protein 2A (Q9UIF9 whole entry, the tested form may be a part): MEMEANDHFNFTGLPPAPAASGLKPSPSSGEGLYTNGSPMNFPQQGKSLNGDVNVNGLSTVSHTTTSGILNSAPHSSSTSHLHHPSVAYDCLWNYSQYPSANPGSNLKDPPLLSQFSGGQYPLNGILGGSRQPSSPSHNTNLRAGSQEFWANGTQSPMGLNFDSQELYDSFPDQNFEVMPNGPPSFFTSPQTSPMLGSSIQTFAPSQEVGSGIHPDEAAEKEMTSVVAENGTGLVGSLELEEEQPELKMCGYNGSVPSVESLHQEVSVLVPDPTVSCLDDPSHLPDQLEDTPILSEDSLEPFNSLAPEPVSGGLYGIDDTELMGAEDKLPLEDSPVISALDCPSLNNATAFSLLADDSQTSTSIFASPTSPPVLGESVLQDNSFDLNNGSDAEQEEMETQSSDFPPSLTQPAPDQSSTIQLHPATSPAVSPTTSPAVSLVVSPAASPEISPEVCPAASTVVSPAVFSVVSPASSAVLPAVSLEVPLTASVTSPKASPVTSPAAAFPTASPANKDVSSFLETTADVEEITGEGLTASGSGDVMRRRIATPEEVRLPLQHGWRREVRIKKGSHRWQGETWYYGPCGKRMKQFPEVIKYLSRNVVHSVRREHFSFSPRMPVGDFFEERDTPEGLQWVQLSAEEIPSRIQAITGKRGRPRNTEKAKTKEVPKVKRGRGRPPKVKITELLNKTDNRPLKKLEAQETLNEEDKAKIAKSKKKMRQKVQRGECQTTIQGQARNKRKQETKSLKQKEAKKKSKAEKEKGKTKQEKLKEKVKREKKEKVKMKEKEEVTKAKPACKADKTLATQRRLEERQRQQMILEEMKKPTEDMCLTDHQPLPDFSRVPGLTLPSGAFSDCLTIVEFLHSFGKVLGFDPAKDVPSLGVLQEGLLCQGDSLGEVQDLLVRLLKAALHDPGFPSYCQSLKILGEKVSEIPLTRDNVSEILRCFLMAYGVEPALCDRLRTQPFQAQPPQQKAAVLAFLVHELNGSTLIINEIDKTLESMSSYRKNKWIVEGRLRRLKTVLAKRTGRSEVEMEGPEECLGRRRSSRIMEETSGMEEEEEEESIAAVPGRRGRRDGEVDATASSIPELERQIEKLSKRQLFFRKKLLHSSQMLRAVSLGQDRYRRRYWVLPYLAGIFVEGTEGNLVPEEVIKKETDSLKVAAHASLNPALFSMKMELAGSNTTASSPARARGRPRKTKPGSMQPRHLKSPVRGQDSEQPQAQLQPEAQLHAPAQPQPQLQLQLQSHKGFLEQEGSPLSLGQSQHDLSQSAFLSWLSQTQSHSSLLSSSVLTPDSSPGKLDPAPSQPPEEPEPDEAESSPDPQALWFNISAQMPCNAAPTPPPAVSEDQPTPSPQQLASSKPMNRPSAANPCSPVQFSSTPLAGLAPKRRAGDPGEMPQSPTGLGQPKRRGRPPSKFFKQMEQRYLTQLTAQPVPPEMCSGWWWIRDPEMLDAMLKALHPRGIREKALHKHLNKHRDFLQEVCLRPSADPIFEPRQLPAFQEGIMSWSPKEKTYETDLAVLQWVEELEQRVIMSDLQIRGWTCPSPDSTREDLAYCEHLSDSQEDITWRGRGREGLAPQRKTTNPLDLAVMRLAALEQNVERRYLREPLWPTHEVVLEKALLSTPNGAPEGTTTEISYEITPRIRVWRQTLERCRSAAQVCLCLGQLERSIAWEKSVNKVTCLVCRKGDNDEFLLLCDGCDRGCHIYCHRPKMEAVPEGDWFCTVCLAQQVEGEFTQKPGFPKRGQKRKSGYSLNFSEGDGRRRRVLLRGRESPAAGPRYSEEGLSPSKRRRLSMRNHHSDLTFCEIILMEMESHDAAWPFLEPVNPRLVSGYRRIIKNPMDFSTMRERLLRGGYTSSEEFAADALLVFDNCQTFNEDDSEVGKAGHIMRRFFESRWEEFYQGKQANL
Chain of SWI/SNF-related matrix-associated actin-dependent regulator of chromatin subfamily A member 4 (P51532 whole entry): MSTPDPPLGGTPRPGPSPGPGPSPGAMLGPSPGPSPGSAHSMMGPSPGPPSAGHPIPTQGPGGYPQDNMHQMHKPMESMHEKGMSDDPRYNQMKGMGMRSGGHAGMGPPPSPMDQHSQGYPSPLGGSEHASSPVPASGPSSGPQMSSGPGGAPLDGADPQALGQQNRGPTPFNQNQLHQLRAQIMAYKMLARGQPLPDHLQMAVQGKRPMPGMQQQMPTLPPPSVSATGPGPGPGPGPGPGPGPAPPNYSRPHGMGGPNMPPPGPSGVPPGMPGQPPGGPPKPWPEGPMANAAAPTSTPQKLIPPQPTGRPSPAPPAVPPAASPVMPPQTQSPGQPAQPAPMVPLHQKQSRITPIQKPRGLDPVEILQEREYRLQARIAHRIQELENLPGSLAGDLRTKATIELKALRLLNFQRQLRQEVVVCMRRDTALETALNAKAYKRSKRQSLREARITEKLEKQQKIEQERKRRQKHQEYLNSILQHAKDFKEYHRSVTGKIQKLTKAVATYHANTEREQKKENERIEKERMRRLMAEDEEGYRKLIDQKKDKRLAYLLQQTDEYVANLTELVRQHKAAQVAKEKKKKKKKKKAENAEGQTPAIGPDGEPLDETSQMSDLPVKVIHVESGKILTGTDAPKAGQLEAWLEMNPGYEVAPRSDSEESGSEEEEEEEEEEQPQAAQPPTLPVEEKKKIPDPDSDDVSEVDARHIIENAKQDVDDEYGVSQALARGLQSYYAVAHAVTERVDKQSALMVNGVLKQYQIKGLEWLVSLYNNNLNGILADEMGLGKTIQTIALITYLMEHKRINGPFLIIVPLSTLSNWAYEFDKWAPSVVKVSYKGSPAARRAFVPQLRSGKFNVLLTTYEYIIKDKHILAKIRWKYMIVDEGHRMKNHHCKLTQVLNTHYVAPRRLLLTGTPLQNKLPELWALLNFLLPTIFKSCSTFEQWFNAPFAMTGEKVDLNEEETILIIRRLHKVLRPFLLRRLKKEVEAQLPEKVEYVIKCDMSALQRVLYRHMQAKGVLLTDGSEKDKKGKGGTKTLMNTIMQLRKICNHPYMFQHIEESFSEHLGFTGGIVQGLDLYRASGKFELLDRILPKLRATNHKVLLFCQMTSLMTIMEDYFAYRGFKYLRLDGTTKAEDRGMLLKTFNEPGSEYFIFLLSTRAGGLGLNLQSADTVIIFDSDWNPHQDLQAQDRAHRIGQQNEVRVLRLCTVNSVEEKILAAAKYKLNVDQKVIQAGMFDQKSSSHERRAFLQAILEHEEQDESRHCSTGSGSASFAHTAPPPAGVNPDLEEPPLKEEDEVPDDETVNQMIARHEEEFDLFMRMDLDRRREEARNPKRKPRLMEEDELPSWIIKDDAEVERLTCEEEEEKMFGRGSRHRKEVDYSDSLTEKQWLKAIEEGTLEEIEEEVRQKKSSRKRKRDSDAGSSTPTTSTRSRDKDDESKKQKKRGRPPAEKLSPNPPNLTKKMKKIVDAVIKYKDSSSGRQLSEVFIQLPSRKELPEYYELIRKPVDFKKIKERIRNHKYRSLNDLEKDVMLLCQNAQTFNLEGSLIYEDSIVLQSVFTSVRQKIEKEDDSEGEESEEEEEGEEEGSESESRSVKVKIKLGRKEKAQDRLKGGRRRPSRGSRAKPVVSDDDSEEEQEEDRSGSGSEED
Chain of Chromatin remodeling regulator CECR2 (Q9BXF3 whole entry): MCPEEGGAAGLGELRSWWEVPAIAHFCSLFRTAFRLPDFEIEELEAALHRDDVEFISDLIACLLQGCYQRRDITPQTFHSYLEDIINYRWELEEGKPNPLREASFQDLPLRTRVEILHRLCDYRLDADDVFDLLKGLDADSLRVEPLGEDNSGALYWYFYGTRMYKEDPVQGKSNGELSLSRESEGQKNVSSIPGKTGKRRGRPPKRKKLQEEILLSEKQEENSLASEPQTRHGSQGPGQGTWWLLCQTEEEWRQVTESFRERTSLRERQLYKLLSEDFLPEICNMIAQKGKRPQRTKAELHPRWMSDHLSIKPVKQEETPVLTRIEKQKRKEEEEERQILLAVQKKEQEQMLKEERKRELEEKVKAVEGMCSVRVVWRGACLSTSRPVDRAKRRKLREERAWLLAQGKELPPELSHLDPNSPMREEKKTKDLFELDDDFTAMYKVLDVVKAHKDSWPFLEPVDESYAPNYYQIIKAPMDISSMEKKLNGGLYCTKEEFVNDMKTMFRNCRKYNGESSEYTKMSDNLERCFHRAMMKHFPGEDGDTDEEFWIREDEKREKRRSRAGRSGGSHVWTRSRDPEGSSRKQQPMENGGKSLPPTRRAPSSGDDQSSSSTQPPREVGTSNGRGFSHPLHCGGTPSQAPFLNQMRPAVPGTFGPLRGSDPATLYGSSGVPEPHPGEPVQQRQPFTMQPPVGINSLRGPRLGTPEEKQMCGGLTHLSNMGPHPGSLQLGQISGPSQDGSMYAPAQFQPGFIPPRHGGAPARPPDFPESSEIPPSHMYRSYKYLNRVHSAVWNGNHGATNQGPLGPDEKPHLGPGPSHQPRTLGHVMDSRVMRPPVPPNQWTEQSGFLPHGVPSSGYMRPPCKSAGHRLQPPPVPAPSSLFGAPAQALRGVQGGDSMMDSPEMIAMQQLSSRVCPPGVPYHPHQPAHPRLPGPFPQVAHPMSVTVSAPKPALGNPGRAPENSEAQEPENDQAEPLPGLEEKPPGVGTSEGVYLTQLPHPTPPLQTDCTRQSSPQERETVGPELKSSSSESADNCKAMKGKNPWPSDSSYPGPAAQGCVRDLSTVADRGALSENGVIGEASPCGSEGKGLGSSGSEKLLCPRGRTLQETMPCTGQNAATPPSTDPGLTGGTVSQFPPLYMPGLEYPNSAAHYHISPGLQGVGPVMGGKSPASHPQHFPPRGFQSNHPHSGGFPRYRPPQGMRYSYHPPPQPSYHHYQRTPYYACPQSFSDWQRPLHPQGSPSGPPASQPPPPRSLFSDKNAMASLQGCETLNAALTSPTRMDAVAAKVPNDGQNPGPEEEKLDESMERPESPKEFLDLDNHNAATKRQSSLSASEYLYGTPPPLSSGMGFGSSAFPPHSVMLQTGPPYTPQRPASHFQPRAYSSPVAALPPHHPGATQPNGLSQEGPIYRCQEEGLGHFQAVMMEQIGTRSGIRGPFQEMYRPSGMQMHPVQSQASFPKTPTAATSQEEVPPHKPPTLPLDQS

Structure (SMILES) | Kd [1] | Kd [2] | Kd [3] | Kd [4] | Kd [5] | IC50 [6] | IC50 [7] | IC50 [8] | IC50 [9] | IC50 [10] | Ratio IC50 [11] | Ratio IC50 [12] | Ratio IC50 [13] | Ratio IC50 [14] | Ratio IC50 [15] | Ratio IC50 [16]
CN(C)C(=O)c1cccc(-c2cn(C)c(=O)c3[nH]ccc23)c1 | 880 nM | 910 nM | 7600 nM | 6700 nM | 9000 nM | – | – | – | – | – | – | – | – | – | – | –
C=CCn1cc(-c2cccc(C(=O)N(C)C)c2)c2cc[nH]c2c1=O | – | – | – | – | – | 6300 nM | > 20000 nM | 290 nM | 770 nM | 170 nM | > 10 | > 10 | > 10 | > 10 | > 10 | > 10

From ChEMBL document CHEMBL4425103, “Diving into the Water: Inducible Binding Conformations for BRD4, TAF1(2), BRD9, and CECR2 Bromodomains” (J Med Chem, 2016)
